Source: PubChem
Only a selection was taken, and hits are over-represented in it overall.
Fibroblast inh – antiproliferative effect on LL 47 fibroblasts – human, LL 47 cells, CellTiter-Glo luminescence, primary screen; LL 47 human lung fibroblast viability, ATP luminescence; hits give low values; viability, % at 10 µM; 85,000 compounds, 1.1% hits; AID 719, 2007;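 active means viability at or below 50% in the single dose screen; inactive means viability above 50%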;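 further: compound exposure lasted 72 h before the ATP readout; 100% = median luminescence of untreated cell-only wells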
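Material: human lung fibroblast line LL 47, low passage; Evaluation: viability percentage against median untreated-cell control; Buffer or medium: 15% FBS in IMEM; Incubation: 72 h compound exposure at 37 °C after overnight plating; Dosing: 0.1% DMSO in all compound wells; Measured by: CellTiter-Glo luminescence.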
bCat KO growth – primary screen for growth suppressors in beta-catenin knockout HCT116 cells (colon tumor, human) | viability, % at 10 µM | 140,000 compounds, 1.5% hits | HCT116 beta-catenin knockout viability, CellTiter-Glo, 60 h; hits give low values;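 active means viability at or under a set limit, the compound median less 4 SD, cut at about 6% in these data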;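 further: 0% = Hyamine 1622 control at 20 µM and 100% = untreated cell control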
H69AR inhibit – proliferation blockers of H69AR lung cancer cells, primary screen, cell-based, human, 86K library. H69AR lung tumor viability, ATP luminescence, 72 h; hits give low values. viability, % at 10 µM. 85,000 compounds, 6% hits. AID 598, 2007;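 active means viability at or below 40%; inactive means viability above 40%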;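 further: multidrug resistant small cell line overexpressing MRP-1 efflux transporter; 100% = mean luminescence of untreated control wells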
HUVEC inhibit – inhibitors of HUVEC proliferation, primary screen, cell-based, 384-well; CellTiter-Glo luminescence, 72 h; hits give low values; viability, % at 10 µM (by protocol); 86,000 compounds, 1.1% hits; AID 648, 2007;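 active means viability at or below 30%; inactive means viability above 30%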;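 further: 100% = median luminescence of DMSO-only cell control wells on each plate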
HCT116 PTEN-null – growth suppression of PTEN-null HCT116, primary screen, cell-based, CellTiter-Glo. HCT116 PTEN-null viability, 60 h; hits give low values. viability, % at 10 µM. 140,000 compounds, 1.2% hits;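 active means viability at or below a set limit, 4 SD under the median of all tested compounds, cut at about 3.7% in these data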;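 further: PTEN knockout HCT116 line with beta catenin targeted HCT116 as companion control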
* = called active by the depositor; · = no result shown.

SMILES	Fibroblast inh	bCat KO growth	H69AR inhibit	HUVEC inhibit	HCT116 PTEN-null
C=CCn1c(SCC(=O)NCc2ccc3c(c2)OCO3)nc2scc(-c3ccc(F)cc3)c2c1=O	·	62.8	·	·	73.2
Oc1cccc(-c2nc3c4c(ncn3n2)-c2ccccc2CC42CCCC2)c1	·	9.8	·	·	2.4*
CC(=O)c1ccccc1Oc1nc(CN2CCOCC2)nc2scc(-c3cccs3)c12	·	60.7	29.5*	75.0	56.6
COc1ccc(C2=Nn3c(nnc3-c3ccccn3)SC2)cc1	88.2	56.3	23.8*	81.7	45.8
Cc1cc(NCCOCCO)n2ncc(-c3ccc(Cl)cc3)c2n1	41.5*	28.1	21.7*	41.4	18.8
O=C(O)C1CCCN1C(=O)OCc1ccccc1 (centres undefined)	95.5	101.0	94.8	105.1	100.3
CC(C)Cc1nc2oc3c(N4CCN(C)CC4)ncnc3c2c2c1CCCC2	104.1	88.6	84.2	94.4	85.2
Cc1cccc(C)c1NS(=O)(=O)c1ccc(NC(=O)c2ccc(Cl)c([N+](=O)[O-])c2)cc1	·	1.9*	·	·	3.3*
COc1ccc(OC)c(NS(=O)(=O)c2ccc(SC)cc2)c1	84.1	22.5	13.9*	62.1	26.9
Cn1c(NC(=O)c2cccs2)c(-c2cccs2)c(=O)c2ccccc21	100.9	92.3	90.7	92.8	94.4
OC(CNCC1CCCO1)Cn1c2ccc(Cl)cc2c2cc(Cl)ccc21 (centres undefined)	2.4*	1.5*	1.0*	2.2*	2.1*
Cc1ccc(-n2[nH]c(C)c(/C=N/n3c(C)nc4ccccc4c3=O)c2=O)cc1	100.9	76.5	66.8	74.4	91.2
O=C(Cc1cccs1)N/N=C/C(Br)=C/c1ccccc1	·	75.9	·	·	61.5
CN1CCN(c2ccc(Cl)cc2NC(=O)c2ccc(S(=O)(=O)N3CCCCCC3)cc2)CC1	89.3	77.3	2.5*	35.4	78.9
COc1c(F)c(F)c(C(=O)O)c(Nc2ccc(C)cc2)c1F	104.6	97.7	103.2	95.5	91.6
CCOc1ccc2[nH]c(=O)c(CN(Cc3ccco3)C(CC)c3nnnn3Cc3ccccc3)cc2c1 (centres undefined)	88.0	39.2	2.4*	74.1	33.0
O=C(Cc1cccc2ccccc12)NC(NC(=S)Nc1ccccc1Cl)C(Cl)(Cl)Cl (centres undefined)	·	38.0	·	·	16.2
COc1ccc(N2CCN(C(CNC(=O)C(=O)NCC3CCCO3)c3ccco3)CC2)cc1 (centres undefined)	·	87.5	·	·	94.2
COc1ccc(CCNC(=O)COC(=O)c2ccco2)cc1OC	101.4	99.3	103.2	110.0	99.6
CC(C)Oc1cccc(-c2cc(C(=O)N3CCN(c4ncccn4)CC3)c3ccccc3n2)c1	93.6	22.1	15.1*	64.2	14.9
CC1CC(C)(C)N(C(=O)CSc2ccc(-c3ccc(F)cc3)nn2)c2ccccc21 (centres undefined)	·	4.9*	·	·	4.0
Cc1ccc(-c2nc3ccccc3[nH]2)cc1NC(=O)c1ccc2c(c1)OCO2	·	76.4	·	·	77.3
CCOC(=O)c1c(NC(=O)CSc2nnc(-c3cccnc3)o2)sc(C)c1C	114.1	91.9	93.1	106.3	104.2
COc1ccc(N2CCN(C(=O)CCCN3C(=O)c4cccc5cccc(c45)C3=O)CC2)cc1	·	86.6	·	·	89.7
O=C(CSc1ncnc2c1cnn2Cc1ccccc1)Nc1ccc2c(c1)OCCO2	94.4	67.5	33.5*	94.6	72.9
SMILES	Fibroblast inh	bCat KO growth	H69AR inhibit	HUVEC inhibit	HCT116 PTEN-null
CCCc1cc(C(=O)NNC(=S)NCc2ccccc2)cs1	·	92.1	·	·	89.1
CCN(CC)c1nc(C#N)cc(-c2ccc(OC)cc2)n1	80.3	14.9	31.9*	68.1	17.9
CC(C)(C)Nc1nc(NC(C)(C)C)nc(-n2ccnc2)n1	90.0	90.7	30.7*	97.7	84.0
Clc1ccc(N/N=C/c2ccncc2)cc1Cl	·	76.0	·	·	65.7
CC(=O)O[C@@]12CO[C@@H]1C[C@H](O)[C@@]1(C)C(=O)[C@H](O)C3=C(C)[C@@H](OC(=O)[C@H](O)[C@@H](NC(=O)OC(C)(C)C)c4ccccc4)C[C@](O)([C@@H](OC(=O)c4ccccc4)[C@H]21)C3(C)C	61.3	·	22.9*	59.1	·
CN1CCN(c2ccc(NC(=O)c3cccc(OCc4ccccc4)c3)cc2)CC1	60.8	2.6*	32.0*	3.5*	13.5
CNC(=S)NNC(=O)c1sccc1OCc1cccc(C(F)(F)F)c1	·	97.8	·	·	90.4
COc1ccccc1NC(=O)N(Cc1ccco1)Cc1cc2cc(C)cc(C)c2[nH]c1=O	105.0	30.7	18.6*	60.5	29.9
C=C(c1ccc(OC)cc1)c1ccc(OC)cc1	95.1	70.8	31.7*	83.3	74.5
CC(=O)c1ccc(NC(=O)c2ccc(S(=O)(=O)N3CCCC3)cc2)cc1	103.4	95.6	79.7	98.9	102.2
O=C1C2C3C=CC(C4CC34)C2C(=O)N1CCc1ccccc1 (centres undefined)	·	95.5	·	·	100.0
CC(C)n1c(SCC(=O)N2c3ccccc3CCc3ccccc32)nc2c1c(=O)n(C)c(=O)n2C	96.7	·	20.3*	42.6	·
COc1ccc(-c2ccnc(SCC(=O)c3ccc(Cl)cc3)n2)cc1	·	81.3	·	·	75.3
C/C(=N\Nc1cc(-c2ccccc2)nc(-c2ccccc2)n1)c1ccc(O)c(C)c1	·	10.5	·	·	2.0*
Cc1ccc(NC(=O)COC(=O)C2CCC(=O)N2)c(S(=O)(=O)N2CCOCC2)c1 (centres undefined)	100.2	80.7	91.5	100.8	81.8
COc1ccc(NC(=S)N(CCc2c(C)[nH]c3ccc(C)cc23)Cc2ccco2)cc1	·	57.1	·	·	61.2
CCCc1nn(C)c(C(=O)Nc2ccc3ccccc3c2)c1Cl	·	85.9	·	·	82.8
NC(=O)c1c(NC(=O)c2ccccc2)sc2c1CCc1ccccc1-2	67.5	80.3	25.6*	80.2	58.3
COC(=O)c1[nH]c2cc(OC)ccc2c1NC(=O)c1nonc1C	87.7	72.0	29.8*	89.9	76.3
COc1ccccc1N1CCN(C(=O)c2ccc(Br)s2)CC1	96.1	82.6	56.2	3.9*	85.2
CC(C(=O)OCC(=O)c1cccc([N+](=O)[O-])c1)N1C(=O)C2C3CCC(C3)C2C1=O (centres undefined)	·	96.7	·	·	103.1
NC(N)=NNC(=O)c1ccccc1Cl	·	102.7	·	·	106.8
CCOC(=O)/C=c1\s/c(=C\c2ccc3c(c2)OCCO3)c(=O)n1CC(=O)NCC1CCCO1 (centres undefined)	102.9	82.2	86.1	91.2	84.8
O=C(CCS(=O)(=O)c1cccc2nsnc12)NCc1ccccc1	91.8	89.4	95.6	92.7	89.9
CCC(=O)Nc1cccc(-c2cnc3ccccc3n2)c1	102.5	106.5	76.6	107.0	103.5
COc1ccc(OC)c(NC(=O)C2CCCN(S(=O)(=O)c3c(C)noc3C)C2)c1 (centres undefined)	102.1	95.3	79.2	93.9	87.8
CCOc1ccc(OCC(=O)OCn2c(SC)nnc(C)c2=O)cc1	·	96.4	·	·	108.4
N#C/C(=C/c1ccc(N2CCOCC2)o1)c1nc2ccccc2[nH]1	76.3	84.3	23.4*	50.7	81.3
Cc1cc(C(=O)NCCN2CCN(c3cccc(Cl)c3)CC2)n(-c2ccccc2)n1	58.1	9.5	29.1*	52.9	18.9
